Measured values reported in ChEMBL document CHEMBL3124806, “Imidazopyridine-fused [1,3]-diazepinones: synthesis and antiproliferative activity” (Eur J Med Chem, 2014).
Active and inactive are the calls of the source. No cut-off for these calls is given here.

How the values were obtained:
[1] = target: Cyclin-dependent kinase 2 (Homo sapiens) (UniProt P24941); assay: Inhibition of human CDK2 at 10 uM
Summary of the method: (§1)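 Kinase selectivity panel of 19 protein tyrosine kinases and 30 serine/threonine kinases, run by a contract lab (CEREP). Each compound was tested at a single dose of 10 μM in duplicate.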

[2] = target: Glycogen synthase kinase-3 beta (Homo sapiens) (UniProt P49841); assay: Inhibition of human GSK3 beta at 10 uM; summary of the method: as §1
Chain of Glycogen synthase kinase-3 beta (Homo sapiens) (P49841 whole entry, looked up, the tested form may be a part): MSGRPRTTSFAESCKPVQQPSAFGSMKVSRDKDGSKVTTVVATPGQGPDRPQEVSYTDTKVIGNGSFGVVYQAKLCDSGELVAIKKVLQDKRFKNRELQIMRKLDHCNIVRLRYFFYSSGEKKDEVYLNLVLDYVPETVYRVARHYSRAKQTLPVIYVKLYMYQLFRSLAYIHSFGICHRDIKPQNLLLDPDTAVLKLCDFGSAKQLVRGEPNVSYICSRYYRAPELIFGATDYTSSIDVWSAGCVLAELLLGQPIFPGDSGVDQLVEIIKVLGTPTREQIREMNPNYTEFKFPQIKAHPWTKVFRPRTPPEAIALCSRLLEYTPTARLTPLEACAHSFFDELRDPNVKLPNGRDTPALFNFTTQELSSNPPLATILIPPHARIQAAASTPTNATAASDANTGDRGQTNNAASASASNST

[3] = test system: MDA-MB-435; assay: Induction of apoptosis in human MDA-MB-435 cells assessed as nuclei fragmentation at 5 uM after 20 hrs by Hoechst 33342 staining-based phase-contrast microscopy; type: functional, cell-based
[4] = test system: MDA-MB-435; assay: Cytotoxicity against human MDA-MB-435 cells assessed as cell growth at 10 uM after 48 hrs by MTT assay relative to untreated control; type: functional; conditions: MDA-MB-435, 48 h, read-out: Activity
Summary of the method: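 Melanoma lines grown at 37 °C in humidified 5% CO2: MDA-MB-435 in DMEM/Ham's F12 1:1 with 10% FCS and antibiotics, SK-MEL-2 in RPMI-1640 with 10% FCS. Cells plated 24 h, then exposed 48 h to 100–0.01 µM (dilutions from fresh 100 µM stock in medium). MTT 0.5 mg/mL added for 4 h, crystals dissolved in EtOH/DMSO 1:1, absorbance read at 540 nm. Mean ± SD of three independent experiments.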

[5] = test system: T47D; assay: Cytotoxicity against human T47D cells after 48 hrs by SRB assay; type: functional
Summary of the method: (§2)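 NCI-60 five-dose mode on the full human tumour line panel. Concentrations ran from 100 to 0.01 µM with 48 h continuous exposure. Growth was estimated by SRB protein staining against untreated controls, and IC50 values were derived from the dose–response.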

[6] = test system: MDA-MB-468; assay: Cytotoxicity against human MDA-MB-468 cells after 48 hrs by SRB assay; type: functional; conditions: MDA-MB-468, 48 h
Summary of the method: (§3)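 NCI-60 five-dose screen: cells exposed continuously for 48 h across 100 to 0.01 µM. Growth or viability estimated by sulforhodamine B protein staining, read spectrophotometrically against untreated controls; IC50 taken from the dose-response.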

[7] = test system: MDA-MB-231; assay: Cytotoxicity against human MDA-MB-231 cells after 48 hrs by SRB assay; type: functional; conditions: MDA-MB-231, 48 h; summary of the method: as §3
[8] = test system: MCF7; assay: Cytotoxicity against human MCF7 cells after 48 hrs by SRB assay; type: functional; conditions: MCF7, 48 h
Summary of the method: (§4)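 NCI-60 five-dose testing, 100 to 0.01 µM, under a 48 h continuous-exposure protocol. Growth estimated by SRB protein assay, read spectrophotometrically against untreated controls; IC50 derived from the dose-response.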

[9] = test system: PC-3; assay: Cytotoxicity against human PC3 cells after 48 hrs by SRB assay; type: functional; conditions: PC-3, 48 h; summary of the method: as §3
[10] = test system: RXF 393; assay: Cytotoxicity against human RXF393 cells after 48 hrs by SRB assay; type: functional; conditions: RXF 393, 48 h; summary of the method: as §3
[11] = test system: SK-OV-3; assay: Cytotoxicity against human SKOV3 cells after 48 hrs by SRB assay; type: functional; conditions: SK-OV-3, 48 h; summary of the method: as §2
[12] = test system: OVCAR-8; assay: Cytotoxicity against human OVCAR8 cells after 48 hrs by SRB assay; type: functional; conditions: OVCAR-8, 48 h; summary of the method: as §3
[13] = test system: OVCAR-3; assay: Cytotoxicity against human OVCAR3 cells after 48 hrs by SRB assay; type: functional; conditions: OVCAR-3, 48 h; summary of the method: as §3
[14] = test system: IGROV-1; assay: Cytotoxicity against human IGROV1 cells after 48 hrs by SRB assay; type: functional; conditions: IGROV-1, 48 h; summary of the method: as §4
[15] = Cytotoxicity against human UACC257 cells after 48 hrs by SRB assay; type: functional; conditions: UACC-257, 48 h; summary of the method: as §2
[16] = test system: SK-MEL-28; assay: Cytotoxicity against human SK-MEL-28 cells after 48 hrs by SRB assay; type: functional; conditions: SK-MEL-28, 48 h; summary of the method: as §3
[17] = test system: U-251; assay: Cytotoxicity against human U251 cells after 48 hrs by SRB assay; type: functional; conditions: U-251, 48 h; summary of the method: as §2
[18] = test system: SNB-75; assay: Cytotoxicity against human SNB75 cells after 48 hrs by SRB assay; type: functional; conditions: SNB-75, 48 h; summary of the method: as §2
[19] = test system: SF-539; assay: Cytotoxicity against human SF539 cells after 48 hrs by SRB assay; type: functional; conditions: SF-539, 48 h; summary of the method: as §3
[20] = test system: SF-268; assay: Cytotoxicity against human SF268 cells after 48 hrs by SRB assay; type: functional; conditions: SF-268, 48 h; summary of the method: as §3
[21] = test system: SW-620; assay: Cytotoxicity against human SW620 cells after 48 hrs by SRB assay; type: functional; conditions: SW-620, 48 h; summary of the method: as §2
[22] = test system: HT-29; assay: Cytotoxicity against human HT-29 cells after 48 hrs by SRB assay; type: functional; conditions: HT-29, 48 h; summary of the method: as §4
[23] = test system: HCT-116; assay: Cytotoxicity against human HCT116 cells after 48 hrs by SRB assay; type: functional; conditions: HCT-116, 48 h; summary of the method: as §4
[24] = test system: HCC 2998; assay: Cytotoxicity against human HCC2998 cells after 48 hrs by SRB assay; type: functional; conditions: HCC 2998, 48 h; summary of the method: as §4
[25] = test system: NCI-H522; assay: Cytotoxicity against human NCI-H522 cells after 48 hrs by SRB assay; type: functional; conditions: NCI-H522, 48 h; summary of the method: as §3
[26] = test system: RPMI-8226; assay: Cytotoxicity against human RPMI8226 cells after 48 hrs by SRB assay; type: functional; conditions: RPMI-8226, 48 h; summary of the method: as §3
[27] = test system: SR; assay: Cytotoxicity against human SR cells after 48 hrs by SRB assay; type: functional; summary of the method: as §2
[28] = test system: CCRF-CEM; assay: Cytotoxicity against human CCRF-CEM cells after 48 hrs by SRB assay; type: functional; summary of the method: as §4
[29] = read-out: LC50 (the source's name)

Structure (SMILES): C[C@@H]1NC(c2ccc(Br)cc2)=Nc2nc3ccccn3c2C1=O
- inhibition [1]: inactive
- inhibition [2]: inactive
- Activity [3]: Active
- growth at 10 µM [4]: -15%
- GI50 [5]: 46.2 µM
- TGI [5]: > 100 µM
- CC50 [5, 29]: > 100 µM
- GI50 [6]: 1.98 µM
- TGI [6]: 5.12 µM
- CC50 [6, 29]: > 100 µM
- GI50 [7]: 6.08 µM
- TGI [7]: > 100 µM
- CC50 [7, 29]: > 100 µM
- GI50 [8]: 2.99 µM
- TGI [8]: > 100 µM
- CC50 [8, 29]: > 100 µM
- GI50 [9]: 5.7 µM
- TGI [9]: > 100 µM
- CC50 [9, 29]: > 100 µM
- GI50 [10]: 10.2 µM
- TGI [10]: 51.8 µM
- CC50 [10, 29]: > 100 µM
- GI50 [11]: 4.41 µM
- TGI [11]: > 100 µM
- CC50 [11, 29]: > 100 µM
- GI50 [12]: 17 µM
- TGI [12]: > 100 µM
- CC50 [12, 29]: > 100 µM
- GI50 [13]: 3.34 µM
- TGI [13]: 17.8 µM
- CC50 [13, 29]: > 100 µM
- GI50 [14]: 51.9 µM
- TGI [14]: > 100 µM
- CC50 [14, 29]: > 100 µM
- GI50 [15]: 35.2 µM
- TGI [15]: > 100 µM
- CC50 [15, 29]: > 100 µM
- GI50 [16]: 9.51 µM
- TGI [16]: > 100 µM
- CC50 [16, 29]: > 100 µM
- GI50 [17]: 6.64 µM
- TGI [17]: > 100 µM
- CC50 [17, 29]: > 100 µM
- GI50 [18]: 0.7 µM
- TGI [18]: 7.06 µM
- CC50 [18, 29]: > 100 µM
- GI50 [19]: 7.98 µM
- TGI [19]: 85.3 µM
- CC50 [19, 29]: > 100 µM
- GI50 [20]: 17.2 µM
- TGI [20]: > 100 µM
- CC50 [20, 29]: > 100 µM
- GI50 [21]: 3.75 µM
- TGI [21]: > 100 µM
- CC50 [21, 29]: > 100 µM
- GI50 [22]: 3.73 µM
- TGI [22]: > 100 µM
- CC50 [22, 29]: > 100 µM
- GI50 [23]: 4.04 µM
- TGI [23]: > 100 µM
- CC50 [23, 29]: > 100 µM
- GI50 [24]: 21.9 µM
- TGI [24]: > 100 µM
- CC50 [24, 29]: > 100 µM
- GI50 [25]: 3.23 µM
- TGI [25]: 18.4 µM
- CC50 [25, 29]: > 100 µM
- GI50 [26]: 7.31 µM
- TGI [26]: > 100 µM
- CC50 [26, 29]: > 100 µM
- GI50 [27]: 2.42 µM
- TGI [27]: > 100 µM
- CC50 [27, 29]: > 100 µM
- GI50 [28]: 6.56 µM
- TGI [28]: > 100 µM
- CC50 [28, 29]: > 100 µM
